The data set is described as follows: Toxicity liver stage against HepG2, at 10uM. The data set is classed as cell-based. Also noted: test concentration 10 uM, cell line HepG2-A16-CD81EGFP. The settings on record: human, HepG2-A16-CD81EGFP cells; read-out: INHIBITION
The method, boiled down: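 Uninfected HepG2-A16-CD81EGFP cells, 3 × 10^3 per well, 1536-well, plated on prespotted compound at 10 μM final, parasite-free screening media added to match infected plates; puromycin 10 μM positive, DMSO 0.5% negative; run in parallel with 48 h PbLuc assay at 37 °C, 5% CO2; viability by CellTiter-Glo luminescence, normalized to controls.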
Consider `O=C1N[C@@H]2CCN(C(=O)C3CCC3)[C@@H]2C(=O)N1c1ccc(F)cc1`, for which the cytotoxicity at 10 µM was -6.43%.

As to `CO[C@H]1COCCN(C(=O)c2cc(C)oc2C(F)(F)F)C1`, the cytotoxicity at 10 µM was -12.1%.

On to `CN1C[C@H](O)C[C@H]1c1nc(-c2ccc(OC(F)(F)F)cc2)no1`, for which the cytotoxicity at 10 µM was -12.2%.

As to `CCOCCNC(=O)c1cccnc1N1CCCC1c1ccccn1` (stereo unspecified), the cytotoxicity at 10 µM turned out to be 4.65%.

`O=C(C1CC(=O)N(c2n[nH]c3cc(Br)ccc23)C1)N1CCOCC1` (stereo unspecified): the cytotoxicity at 10 µM is -3.27%.

`O=c1n(Cc2cccc(F)c2)nc2ncccn12`: the cytotoxicity at 10 µM was -7.9%.

Regarding `Cn1cnc2c1C(C(=O)N1CCOCC1)N(C(=O)c1ccccc1)CC2` (stereo unspecified), the cytotoxicity at 10 µM was -0.388%.

Consider `Cc1cccc(S(=O)(=O)N2C[C@@H]3OCCN(C(C)C)[C@@H]3C2)c1`, for which the cytotoxicity at 10 µM was 7.64%.

As for `O=C(Nc1ccccc1)C1=NOC2(CCCN(C(=O)C3CCCC3)C2)C1` (stereo unspecified), the cytotoxicity at 10 µM is 4.88%.

In the case of `O=C(NCc1ccco1)N1CCCCC1c1nc(-c2ccncc2)no1` (stereo unspecified), the cytotoxicity at 10 µM was -7.92%.

As for `CC(=O)c1nn(-c2ccccc2Cl)c(C)c1C(C)=O`, the cytotoxicity at 10 µM is 6.33%.

With `O=C(Cn1nc2c(cc1=O)CCCC2)NC(Cc1ccccc1)C(=O)O` (stereo unspecified), the cytotoxicity at 10 µM is 2.24%.

Take `CC(C)CNC(=O)CSC1CCc2ccccc2NC1=O` (stereo unspecified): the cytotoxicity at 10 µM is -2.38%.

For `COCC1c2nnn(CC3CC3)c2CCN1C(=O)c1cccc(F)c1` (stereo unspecified), the cytotoxicity at 10 µM is -8.31%.

As to `FC(F)(F)c1cc(N2CCc3ncnc(NC4CC4)c3CC2)ncn1`, the cytotoxicity at 10 µM is 1.79%.

With `CCOC(=O)c1sc(NC(=O)COC)c(C#N)c1C`, the cytotoxicity at 10 µM was 7.61%.

Consider `N#Cc1c(N2CCOCC2)nsc1-c1cccnc1`, for which the cytotoxicity at 10 µM worked out at 17%.

`Cc1cc(C(=O)NCc2c(C)nn(C)c2C)nc(N2CCCC2)n1`: the cytotoxicity at 10 µM is 7.05%.

`O=C(Cn1cc(I)cn1)N1CCCC1`: the cytotoxicity at 10 µM is -0.653%.

For `Cc1cc(NC2CC3(CCN(Cc4csc(C)n4)C3)C2)ncn1` (stereo unspecified), the cytotoxicity at 10 µM was -2.34%.

Consider `Cc1cc(-c2ccc(=O)n(C3CCN(C(=O)C4CCC4)CC3)n2)c(C)o1`, for which the cytotoxicity at 10 µM came to 4.22%.

Take `COCCNc1cccc(C2CCCN2)n1` (stereo unspecified): the cytotoxicity at 10 µM is -25.9%.

For `Cn1nccc1C(=O)N1CCCC1c1[nH]ncc1C(N)=O` (stereo unspecified), the cytotoxicity at 10 µM is -15.2%.

Consider `O=C(CCn1ccnc1)N1C[C@@H](O)[C@H](Oc2cccc(F)c2)C1`, for which the cytotoxicity at 10 µM is -21.6%.

In the case of `Cc1cc(CN(C)Cc2ncc(C(C)(C)C)o2)no1`, the cytotoxicity at 10 µM stood at 2.58%.

In the case of `Cc1cnn(CC2CCN(CC(O)c3ccccc3F)CC2)c1` (stereo unspecified), the cytotoxicity at 10 µM was -5.18%.

Take `Cc1ccc(CN(Cc2cc(=O)n3cccc(C)c3n2)C(C)C)o1`: the cytotoxicity at 10 µM is 7.65%.

For `Cc1nc(C(NC(=O)c2cc(C(C)C)[nH]n2)c2ccccc2)n[nH]1` (stereo unspecified), the cytotoxicity at 10 µM turned out to be 11.6%.

On to `CCC(=O)Nc1nnc2n(Cc3cccc(OC)c3)[nH]c(C)c1-2`, for which the cytotoxicity at 10 µM was -9.24%.

As to `CCOC(=O)CCNC(=O)c1cccc2ccc(C)nc12`, the cytotoxicity at 10 µM was -5.15%.

For the molecule `Cc1oc(C)c(C(=O)NS(=O)(=O)c2ccc3c(c2)OCCCO3)c1C`, the cytotoxicity at 10 µM is 6.08%.

On to `Cc1ccc(CNC(=O)NCC(=O)NC(C)(C)C)c(N2CCCC2)c1`, for which the cytotoxicity at 10 µM came to 5.68%.

Consider `Cc1ccc(C(=O)N(Cc2cccc(F)c2)C2CC2)c(=O)[nH]1`, for which the cytotoxicity at 10 µM is -4.86%.

Take `Cc1cnn(CCC(=O)N(CC2CN(C)CCO2)c2nccs2)c1` (stereo unspecified): the cytotoxicity at 10 µM is -5.82%.

In the case of `COc1c(F)cc(NC(=O)NCc2nncn2C2CC2)cc1F`, the cytotoxicity at 10 µM is -4.7%.

Consider `O=C(NS(=O)(=O)c1cc(Cl)ccc1Cl)c1cccc2c1OCCO2`, for which the cytotoxicity at 10 µM was found to be 10.3%.

Take `Cc1noc(C)c1CNC(=O)N1CCCC(C)CC1` (stereo unspecified): the cytotoxicity at 10 µM was -7.31%.

For the molecule `CCCc1nc(C)c(C(=O)NC2CCN(CC(N)=O)CC2)s1`, the cytotoxicity at 10 µM was -6.3%.

`CN(C(=O)C1(C#N)CCCCC1)c1nccs1`: the cytotoxicity at 10 µM amounted to 0.658%.

Consider `Cc1cc(CNC(=O)NCc2cccs2)ccc1S(C)(=O)=O`, for which the cytotoxicity at 10 µM was -6.97%.

For `Cc1nccc(CNS(=O)(=O)N2CCCC2c2ccc(C)o2)n1` (stereo unspecified), the cytotoxicity at 10 µM is -5.88%.

As to `Cc1ccoc1C(=O)N(CCN(C)C)Cc1ccccn1`, the cytotoxicity at 10 µM was -5.47%.

Consider `CN(C)C(=O)Cc1ccccc1NCc1cc(C#N)ccc1F`, for which the cytotoxicity at 10 µM stood at 48.1%.

Regarding `CC(C)NC(=O)CS(=O)(=O)c1cc2c(cc1Cl)OCCO2`, the cytotoxicity at 10 µM was -2.46%.

In the case of `CCCC(=O)N(C)c1cc(C#N)c2ccccc2n1`, the cytotoxicity at 10 µM was -7.55%.

For the molecule `CCOc1ccc(CN2C(=O)CC(C)(C)C2=O)nc1`, the cytotoxicity at 10 µM was -11.9%.

Turning to `Cn1ncc2c1CCCC2NCc1ccc(OCc2cccnc2)cc1` (stereo unspecified), the cytotoxicity at 10 µM stood at 4.13%.

Consider `CN(CCCc1cc(-c2ccc(F)cc2)n(C)n1)CC(=O)NC(N)=O`, for which the cytotoxicity at 10 µM was determined as 1.04%.

Take `Cc1cnn(C2CN(CC(O)c3ccc(F)cc3)C2)c1` (stereo unspecified): the cytotoxicity at 10 µM was 11.9%.

In the case of `CCOC1CCN(C(=O)c2c(Cl)c3ccccc3n2C)CC1`, the cytotoxicity at 10 µM turned out to be 6.56%.

For `O=C(NCCCn1nc2ccccn2c1=O)NC1CCC(O)CC1` (stereo unspecified), the cytotoxicity at 10 µM was -12.8%.

As to `CCn1nnc2c1C(COC)CN(Cc1ccco1)C2` (stereo unspecified), the cytotoxicity at 10 µM amounted to 0.73%.

On to `CC(=O)N(C)Cc1ncn2c1CN(C(=O)CC1CC1)CCC2`, for which the cytotoxicity at 10 µM is -110%.

As for `CN(C)c1ccnc(-c2ccnc3c2ccn3C)n1`, the cytotoxicity at 10 µM is 20.2%.

On to `Cc1cnc(C)c(N2CCC3(CCCN(C4CCOCC4)C3=O)C2)n1` (stereo unspecified), for which the cytotoxicity at 10 µM is -124%.

For `CCn1c(N)nc2cc(C(=O)N3CCN(CC(F)(F)F)CC3)cnc21`, the cytotoxicity at 10 µM is -2.03%.

As to `CCCn1cc(C(=O)N2CCCC(c3nccn3CCOC)C2)c(C)n1` (stereo unspecified), the cytotoxicity at 10 µM was found to be 0.00455%.

Take `Cc1ncsc1CCC(=O)NCc1cc2n(n1)CCNC2`: the cytotoxicity at 10 µM was -3.78%.

As for `COc1ccc(-c2ncc(-c3nccn3CCN(C)C)cn2)cc1`, the cytotoxicity at 10 µM was determined as 1.44%.

Turning to `CC(C)N1CCCC(C(=O)NCCc2csc(-c3ccncc3)n2)C1` (stereo unspecified), the cytotoxicity at 10 µM is -17.4%.

As to `Cc1cc(C2CCCN2Cc2cccc(C(=O)Nc3nccs3)c2)no1` (stereo unspecified), the cytotoxicity at 10 µM is -4.12%.

On to `CN1CSC[C@H]1C(=O)N1CCN(Cc2cccc(Cl)c2)CC1`, for which the cytotoxicity at 10 µM is -4.28%.

Regarding `CN(Cc1ncc[nH]1)CC1CCOc2ccccc2C1` (stereo unspecified), the cytotoxicity at 10 µM is -1.93%.

Take `O=C(c1cnc(O)cn1)N1CCC(CN2CCOCC2)CC1`: the cytotoxicity at 10 µM stood at 9.49%.

In the case of `O=C(c1ccc(C2CCCN2C(=O)c2cscn2)s1)N1CCSCC1` (stereo unspecified), the cytotoxicity at 10 µM was -4.31%.

With `CN(Cc1cc2n(n1)CCCNC2)Cc1cc(-c2ccncc2)no1`, the cytotoxicity at 10 µM came to 3.67%.

`CC(=O)Nc1ccc(-c2cn(CCn3c(C)cc(C)nc3=O)nn2)cc1`: the cytotoxicity at 10 µM is 5.03%.

On to `O=C(NCCc1nc(C2CC2)no1)[C@H]1CNC[C@H](C(=O)N2CCCC2)C1`, for which the cytotoxicity at 10 µM was -107%.

As for `Cn1nccc1CCNC(=O)[C@H]1CNC[C@H](C(=O)N2CCCC2)C1`, the cytotoxicity at 10 µM is -133%.

`CCN(CC)S(=O)(=O)N1CCCC(c2cccc(C(=O)O)c2)C1` (stereo unspecified): the cytotoxicity at 10 µM was -10%.

Take `CCc1noc(-c2cccc(C(=O)O)c2)n1`: the cytotoxicity at 10 µM is -8.24%.

For the molecule `CN(Cc1ccco1)C(=O)C1CSCN1C(=O)c1cccs1` (stereo unspecified), the cytotoxicity at 10 µM is -7.81%.

For the molecule `c1ccc(Cc2nnc(CN3CCc4cncnc4C3)o2)cc1`, the cytotoxicity at 10 µM was -4.48%.

Turning to `NC(=O)NCC1CCCCN1Cc1nc(-c2ccco2)no1` (stereo unspecified), the cytotoxicity at 10 µM was -6.06%.

For `CN(C)C1CCN(C(=O)Cc2csc(-c3ncccn3)n2)CC1`, the cytotoxicity at 10 µM was -0.279%.

On to `CC(C)N(C(=O)CN(C)C1CCc2ccccc21)C(C)C` (stereo unspecified), for which the cytotoxicity at 10 µM was -9.3%.

`O=C(Cc1n[nH]c2ccccc12)N1CCCCC1Cn1cccn1` (stereo unspecified): the cytotoxicity at 10 µM was -14.8%.

As to `CCCc1nc(CNC(C)Cn2cccn2)cs1` (stereo unspecified), the cytotoxicity at 10 µM is -12.5%.

As for `CCn1cc(NC(=O)NCC(O)c2ccccc2)cn1` (stereo unspecified), the cytotoxicity at 10 µM was -1.14%.

For the molecule `CCOC(=O)CSc1nnc([C@@H](N)C(C)CC)o1` (stereo partly specified), the cytotoxicity at 10 µM stood at 2%.

`CN(Cc1cccnc1)[C@@H]1CN(C(=O)CC2CC2)[C@@H]2CCCO[C@H]12`: the cytotoxicity at 10 µM amounted to 7.86%.

For `CN(C(=O)c1ncn2c1CN(C)S(=O)(=O)c1ccccc1-2)C1CC1`, the cytotoxicity at 10 µM was -131%.

As for `CNC(=O)[C@H]1C[C@@H]2CCN(Cc3ccncc3)C[C@H]2O1`, the cytotoxicity at 10 µM was 10.3%.

Regarding `Cn1nc(CN2CCCC2)c2c1CN(C(=O)c1cccnc1)CC2`, the cytotoxicity at 10 µM was -146%.

Take `O=C(NCc1ccco1)[C@H]1CC[C@@H]2[C@@H](CCN2Cc2nccs2)O1`: the cytotoxicity at 10 µM is 2.67%.

Consider `CC(C)N(C)Cc1cnc2n1CCN(S(=O)(=O)c1ccccc1)C2`, for which the cytotoxicity at 10 µM is -1.72%.

`CCN(CC)CC1CN(Cc2ccc(C)s2)Cc2nccn2C1` (stereo unspecified): the cytotoxicity at 10 µM came to 2.32%.

Regarding `Fc1ccc(CN2CCO[C@H]3[C@H](OCC4CC4)CC[C@@H]32)cc1`, the cytotoxicity at 10 µM is -5.34%.

Consider `CCCC(=O)N1C[C@@H]2CCN(c3cnccn3)C[C@@H]2C1`, for which the cytotoxicity at 10 µM is -1.48%.

Take `COCC(=O)N1CC[C@@H](OCC2CC2)[C@@H]1Cc1cccnc1`: the cytotoxicity at 10 µM was -4.92%.

As for `O=C(Cc1ccccn1)N1C[C@H](OCc2cccnc2)[C@H]2COC[C@H]21`, the cytotoxicity at 10 µM worked out at 12.3%.

Take `CCOc1ncnc2c1CCN(C(=O)NCc1cccnc1)CC2`: the cytotoxicity at 10 µM was -127%.

For the molecule `c1ccc(-c2cnc3n2CCNC32CCNCC2)cc1`, the cytotoxicity at 10 µM was -2.2%.

Regarding `Cc1ccc(NCc2cncc3c2CCN(Cc2ccccn2)C3)nn1`, the cytotoxicity at 10 µM is -6.4%.

Consider `O=C(Cc1cccs1)N1C[C@@H]2OCCN(CC3CCCC3)[C@@H]2C1`, for which the cytotoxicity at 10 µM is -4.75%.

Take `O=C(c1cc(F)cc(Cl)c1)N1C[C@H]2CC[C@@H](C1)N(Cc1ccccc1)C2`: the cytotoxicity at 10 µM is -128%.

The record behind these values is ChEMBL document CHEMBL4513216, “Probing the Open Global Health Chemical Diversity Library for Multistage-Active Starting Points for Next-Generation Antimalarials” (ACS Infect Dis, 2020).
